# This is a sample that favours compounds with a hit; in the whole collection about 3.5% have one here.
# RGS4 pot = RGS4 potentiators or activators, primary screen, cell-based, HEK293 M3R inducible RGS4, calcium flux. carbachol calcium flux Fluo4; stronger effect = lower value. B-score at 10 µM. actives 0.92% (n = 310,000). AID 463111, 2010;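 active means B-score of the integrated calcium signal more than 4 SD below the library mean, with starting fluorescence not abnormally high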;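 further: negative B-score means reduced calcium response which marks RGS4 activation or potentiation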
#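 Detection: kinetic calcium fluorescence imaging with Fluo4-AM dye, 2 µM / Material: HEK293 cells with stable M3R and inducible RGS4 / Schedule: recording 10 s baseline at 1 Hz, 100 s post-agonist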
# RGS4 inh = RGS4 inhibitors, primary screen, cell-based, HEK293 M3R inducible RGS4, calcium flux; Regulator of G-protein signaling 4 (Homo sapiens), P49798; B-score at 10 µM; Fluo-4 calcium flux; stronger effect = higher value; triggered by carbachol at its EC20; actives 0.45% (n = 310,000);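 active means B-score, a plate-corrected calcium signal, over three deviations above library mean, with baseline fluorescence within five deviations of library mean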;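 further: RGS4 expression induced by doxycycline in cells with stable M3 receptor; B-score is computed from the integrated fluorescence ratio over baseline after carbachol; higher B-score means a larger calcium signal and so more RGS4 inhibition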
# Target sequence (P49798 whole entry, looked up): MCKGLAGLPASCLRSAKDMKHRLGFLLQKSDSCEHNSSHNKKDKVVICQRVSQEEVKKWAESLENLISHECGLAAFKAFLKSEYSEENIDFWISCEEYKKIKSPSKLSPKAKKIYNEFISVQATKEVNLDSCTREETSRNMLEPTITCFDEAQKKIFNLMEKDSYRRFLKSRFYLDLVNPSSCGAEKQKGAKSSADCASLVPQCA
# MrgX1 ag = agonists of human MrgX1 receptor, primary screen, HEK293 cells, Fluo-4 calcium flux; actives 0.44% (n = 310,000); Mas-related G-protein coupled receptor member X1 (Homo sapiens), Q96LB2; B-score at 10 µM; Fluo-4 calcium fluorescence, agonist mode; stronger effect = higher value;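 active means calcium response B-score plate-corrected fluorescence ratio at least 3 library SD, with starting fluorescence B-score inside 5 SD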
# Target sequence (Q96LB2 whole entry, looked up): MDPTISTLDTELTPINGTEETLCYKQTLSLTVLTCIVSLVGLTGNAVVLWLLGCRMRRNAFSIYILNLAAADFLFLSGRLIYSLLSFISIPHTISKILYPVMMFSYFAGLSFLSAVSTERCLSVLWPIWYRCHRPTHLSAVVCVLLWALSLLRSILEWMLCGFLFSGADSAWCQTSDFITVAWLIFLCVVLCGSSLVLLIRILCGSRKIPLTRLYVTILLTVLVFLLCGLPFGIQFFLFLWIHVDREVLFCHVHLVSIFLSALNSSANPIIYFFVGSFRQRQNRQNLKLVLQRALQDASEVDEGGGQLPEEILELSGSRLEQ
#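 Test system: HEK293 cells stably expressing human MrgX1 receptor; Input: fifteen thousand cells per well; Dosing: compound delivered in addition one of three; Schedule: overnight seeding, then 1 h dark dye loading; Technique: Fluo-4 NW calcium fluorescence; Measure: B-scored fluorescence response ratio; Controls: positive and negative controls per plate.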
# MrgX1 antag = antagonists of human MrgX1 receptor, primary screen, HEK293 cells, Fluo-4 calcium flux | Mas-related G-protein coupled receptor member X1 (Homo sapiens), Q96LB2 | BAM8-22 antagonism; stronger effect = lower value | B-score at 10 µM | actives 1.3% (n = 310,000);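 active means calcium-response B-score plate-corrected more than 3 library SD below zero, starting fluorescence within 5 deviations, no agonist response on first addition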;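 further: peak minus trough fluorescence over baseline after final BAM8-22 challenge near maximal dose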
# MrgX1 allo act = positive allosteric modulators of MrgX1, primary screen, HEK293 cells, Fluo-4 calcium flux. Mas-related G-protein coupled receptor member X1 (Homo sapiens), Q96LB2. FDSS; stronger effect = higher value. B-score at 10 µM. actives 0.63% (n = 310,000);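 active means plate-corrected calcium response at least 3 library SD above typical, normal starting fluorescence, not activating the receptor alone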;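 further: compound read alongside a low EC10 to EC30 dose of BAM8-22 agonist; peak minus trough fluorescence over baseline measured at the second addition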
# MrgX1 ant reconf = MrgX1 receptor antagonists, duplicate retest, confirmation, HEK293 cells, Fluo-4 calcium flux. shares compounds with MrgX1 antag. BAM8-22 calcium flux; stronger effect = lower value. remaining BAM8-22 calcium response % of control (stronger effect = lower value), % at 10 µM. actives 19% (n = 2,300). AID 602420, 2012;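 active means remaining agonist calcium response no higher than 100% minus 3 SD of agonist-only control wells, with starting fluorescence near control levels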;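 further: agonist BAM8-22 given at a near maximal EC90 to ECmax level; peak minus minimum fluorescence divided by baseline after agonist addition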
# HEK293 Ca flux = nonspecific calcium signal in parental HEK293, confirmation, counter-screen for MrgX1 antagonist project, parental HEK293 cells, Fluo-4 calcium flux. shares compounds with MrgX1 antag. Fluo-4 calcium fluorescence, FDSS. fluorescence ratio F(max-min)/F0 at 10 µM. actives 2% (n = 4,000). AID 624111, 2012;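 active means duplicate-averaged calcium fluorescence ratio at least three times the standard deviation of buffer wells, a nonspecific response in parental cells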
# HEK293 Ca counter = calcium response in parental HEK293 cells, primary screen, counter-screen for MrgX1 allosteric activator project, cell-based, Fluo-4 calcium flux, duplicate | AID 624114, 2012 | Fluo-4 fluorescence ratio; stronger effect = higher value | shares compounds with MrgX1 antag | actives 0.4% (n = 4,000) | fluorescence ratio F(max-min)/F0 at 10 µM;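 active means calcium fluorescence ratio, averaged over duplicates, at least 3 SD of the buffer-well ratio, meaning a nonspecific response in receptor-free cells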;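 further: untransfected parental HEK293 lacking MrgX1 used as counterscreen for MrgX1 allosteric activators; fluorescence change taken during the second addition on a kinetic imager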
# HEK293 Ca cntr2 = calcium response in parental HEK293 cells, primary screen, counter-screen for MrgX1 agonist project, cell-based, Fluo-4 calcium flux, duplicate, agonist mode; shares compounds with MrgX1 antag; Fluo-4 calcium fluorescence (FDSS); stronger effect = higher value; fluorescence ratio F(max-min)/F0 at 10 µM; actives 8.7% (n = 4,000); AID 624115, 2012;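 active means calcium fluorescence ratio at least three times the spread of buffer wells, meaning a non-specific response in parental cells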
# The depositor's hits bear a star; i = inactive; · = not tested or not shown.
SMILES,RGS4 pot,RGS4 inh,MrgX1 ag,MrgX1 antag,MrgX1 allo act,MrgX1 ant reconf,HEK293 Ca flux,HEK293 Ca counter,HEK293 Ca cntr2
COc1ccc(CCNc2ncnc3c2oc2ccccc23)cc1OC,i,i,i,-4.6*,i,43%*,i,i,i
COCCn1nnnc1C(c1cccs1)N1CCN(c2cc(C)ccc2C)CC1 (stereo not drawn),i,i,i,-10*,i,i,i,i,i
Cc1ccc(C)c(-c2nnc(NC(=O)CCS(=O)(=O)c3ccc(F)cc3)o2)c1,i,i,i,-4.7*,i,i,i,i,i
CCn1c(C(=O)O)c(CC(=O)Nc2cccc(C(F)(F)F)c2)c2ccccc21,i,i,i,i,i,·,·,·,·
CC(=O)N(c1ccc(Cl)cc1)c1cn(C(C)=O)c2ccccc12,i,i,i,i,i,·,·,·,·
CCOC(=O)c1csc(NC(=O)CCSc2ccccc2)n1,i,i,i,-5.3*,i,i,i,i,i
Cc1ccc(CNC(=O)COc2ccc(S(=O)(=O)N3CCOCC3)cc2)cc1,i,i,i,i,i,·,·,·,·
Cc1nn(C)cc1C(=O)Nc1ccc2c(c1)OCCO2,i,i,i,i,i,·,·,·,·
COc1ccc(-c2csc(NC(=O)c3ccccc3NS(=O)(=O)c3ccc(F)c(F)c3)n2)cc1,i,i,i,-6.5*,i,63%*,i,i,51*
Cc1ccc2[nH]c(C(=O)N3CCOCC3)cc2c1,i,i,i,i,i,·,·,·,·
Cc1cc(C)n2ncc(C(=O)Nc3ccc4c(c3)OCO4)c2n1,i,i,i,i,i,·,·,·,·
CN1C(=O)N(C)C2C1N(CN1CCCCC1)C(=O)N2CN1CCCCC1 (stereo not drawn),i,i,i,-4.9*,i,84%*,i,i,i
Nn1c(SCC(=O)N2CCOCC2)nnc1-c1ccccc1Cl,i,i,i,-6.2*,i,74%*,i,i,i
COC1CCN(C(=O)CC2C(=O)NCCN2CC(C)(C)C)CC1 (stereo not drawn),i,i,i,i,i,·,·,·,·
Cc1cc(=O)oc2cc(OCC(=O)N3CCC(C(N)=O)CC3)ccc12,i,i,i,i,i,·,·,·,·
O=C1CC(N2CCN(Cc3ccc(Cl)cc3)CC2)C(=O)N1CCc1ccccc1 (stereo not drawn),i,i,i,i,i,·,·,·,·
COCCNC(=O)c1cc2oc3ccccc3c2n1C,i,i,i,-5*,i,i,i,i,i
Cc1c(C(=O)Nc2ccc3c(c2)OCO3)sc2ncn(CC(=O)N3CC(C)CC(C)C3)c(=O)c12 (stereo not drawn),i,i,i,-6.5*,i,83%*,i,i,i
CC(=O)NS(=O)(=O)c1ccc(NC(=S)NC(=O)Cc2ccccc2)cc1,i,i,i,-6.1*,i,i,i,i,i
COc1ccc(NS(=O)(=O)c2nnc(NC(=O)c3ccccc3F)s2)cc1,i,i,i,i,i,·,·,·,·
Cc1ncoc1C(=O)N1CCCC(C(=O)c2cccc(OC(C)C)c2)C1 (stereo not drawn),i,i,i,-6.1*,i,i,i,i,i

# Assay outcomes as filed in PubChem.
